Only some compounds are listed: those with a hit (about 6% of all), similar ones and a draw of the others.
H69AR growth 86K: growth inhibitors of human H69AR lung tumor cells | H69AR lung tumor viability, ATP luminescence, 72 h; stronger effect = lower value | viability, % at 10 µM | 85,000 tested, 6% active | AID 598;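 active means viability at or below 40%; inactive means viability above 40%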;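 further: multidrug resistant small cell line overexpressing MRP-1 efflux transporter; 100% = mean luminescence of untreated control wells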
PTK2B oligo ant: antagonists of human Pyk2 oligomerization; z-score (the deposit names both 25 µM and 10 µM); AID 1347419; Q14289; 99,000 tested, 0.83% active; Q293 cells, Pyk2 FERM NanoBiT luminescence; stronger effect = lower value;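 active means Z-score of -3 or lower, scaled per plate to the spread of control and sample wells; inactive means z-score above -3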;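 further: negative z-score means lost luminescence so less FERM oligomerization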
Jurkat tox 60K: cytotoxic compounds reducing Jurkat cell viability; Jurkat E6.1 viability, ATP luminescence, 48 h; inhibition, % at 4 µM; 56,000 tested, 1.2% active;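 active means inhibition above the mean inhibition of all tested compounds plus 3 SD, cut at about 28% in these data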
Fibroblast inh: blocks proliferation of human lung fibroblasts | viability, % at 10 µM | 85,000 tested, 1.1% active | AID 719 | LL 47 human lung fibroblast viability, ATP luminescence; stronger effect = lower value;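 active means viability at or below 50% in the single dose screen; inactive means viability above 50%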;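 further: compound exposure lasted 72 h before the ATP readout; 100% = median luminescence of untreated cell-only wells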
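Material: Human LL 47 lung fibroblast cells | Input: 1,150 cells/well | Buffer or medium: IMEM plus 15% FBS | Compound dosing: 0.1% DMSO in all compound wells | Times: Overnight cell rest, 72 h compound treatment at 37 °C | Signal: CellTiter-Glo luminescence measuring cellular ATP | Measure: % viability versus median cells-only luminescence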
F-actin modifier: cytoskeleton assembly modification | HUVEC TNFa F-actin phalloidin imaging, high content | 91,000 tested, 0.18% active | inhibition, % at 2 µM;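 active means inhibition above the batch mean plus 3 SD and confirmed as a hit by visual image inspection, cut at about 30% in these data, passing the limit was not always enough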
HUVEC inhibit: inhibitors of human endothelial cell proliferation; viability, % at 10 µM (by protocol); 86,000 tested, 1.1% active; AID 648; HUVEC proliferation, CellTiter-Glo luminescence, 72 h; stronger effect = lower value;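 active means viability at or below 30%; inactive means viability above 30%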;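 further: 100% = median luminescence of DMSO-only cell control wells on each plate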
The depositor's hits bear a star; nt = no result given.

SMILES	H69AR growth 86K	PTK2B oligo ant	Jurkat tox 60K	Fibroblast inh	F-actin modifier	HUVEC inhibit
CCC(=O)Nc1nc2ccccc2n1Cc1ccccc1	87.4	1.86	3.4	73.3	nt	77.1
CN(C)c1ccc(NC(=O)CSc2nc(N)c(C(=O)Nc3ccc(N(C)C)cc3)s2)cc1	83.0	0.05	nt	88.3	6.6	94.1
OCc1nn2c(c1Br)NC(c1ccccc1)CC2C(F)(F)F (centres undefined)	86.9	0.42	6.1	96.2	4.2	90.3
O=S(=O)(Cc1ccc(Cl)cc1)N1CCCC1	101.7	0.84	1.8	104.8	13.5	98.8
COc1ccc(C2CC(c3cccs3)=Nc3ccccc3S2)cc1 (centres undefined)	17.4*	-0.27	nt	88.6	0.8	77.1
CCN(CC)S(=O)(=O)c1ccc2oc(SCC3CN=C(c4ccc(OC)cc4)S3)nc2c1 (centres undefined)	56.9	0.18	2.1	90.1	9.7	65.3
Cc1nc2ccccc2c(=O)n1NC(=O)c1c(O)c2ccccc2n(C)c1=O	96.7	nt	-1.4	91.9	nt	106.9
CC(C)COC(=O)c1cccc2c1-c1ccccc1/C2=N\O	40.7	-2.61	nt	97.6	0.9	42.8
COc1ccc(OC)c(NC(=O)CSc2nnc(C3CCCCC3)n2-c2ccccc2)c1	45.3	-0.35	nt	91.7	13.9	86.5
Cc1cccc(-c2cc3nc(C)cc(NCCCn4ccnc4)n3n2)c1	61.9	0.32	nt	90.4	8.4	72.2
COc1ccc(N/C=C(\C#N)c2nc3ccccc3n2C)c(OC)c1	46.2	-0.17	nt	94.6	4.3	73.6
CCN(CC)c1ccc(C(=O)OCC(=O)NCC2CCCO2)cc1 (centres undefined)	nt	0.33	nt	nt	9.1	nt
CN(C)c1ccc(-c2nn3c(-c4ccccc4Cl)nnc3s2)cc1	30.4*	-0.57	82.2*	53.5	-25.2	35.2
O=C(CSc1nnc(COc2ccc(F)cc2)o1)N1c2ccccc2CCc2ccccc21	1.9*	-0.37	19.3	83.7	nt	109.0
Cc1cc(C)n(-c2nc3ccccc3nc2Nc2ccc3c(c2)OCO3)n1	98.0	nt	-2.2	97.4	nt	88.8
CCCCC(O)(CCN1CCOCC1)c1ccc(Cl)cc1 (centres undefined)	97.5	0.36	nt	97.6	nt	99.0
Fc1ccc(-c2cc3nc4c(c(N5CCOCC5)n3n2)CCCC4)cc1	35.2*	-2.97	7.5	79.9	24.7	53.5
O=C(c1ccc(N2CCNCC2)cc1)c1cccnc1	98.4	0.07	-5.1	98.2	-4.9	85.0
CCc1ccccc1N1C(=O)c2cccc3c(N4CCOCC4)c([N+](=O)[O-])cc(c23)C1=O	nt	-3.03*	nt	nt	-10.8	nt
CSc1ccc(-c2nnn(CC(=O)NCc3ccccc3)n2)cc1	25.1*	0.32	nt	92.0	7.1	70.1
CCOC(=O)c1cnc2ccc(C(=O)OC)cc2c1Nc1ccc2c(c1)OCCO2	nt	-1.53	nt	nt	0.4	nt
Nc1c(C(=O)OCC2CCCO2)c2nc3ccccc3nc2n1C1CCCC1 (centres undefined)	14.6*	-2.39	5.7	70.5	nt	53.7
CCN(CC)c1ccc(/C=C(/C#N)c2nc3ccccc3[nH]2)c(OC(C)C)c1	nt	-3.44*	nt	nt	13.8	nt
CCN(CC(=O)NC(C)C)Cc1nc2sc3c(c2c(=O)[nH]1)CCC3	37.0*	-0.02	nt	92.8	5.4	87.4
CCCCCCn1cnc2c(c1=O)c1nc3ccccc3nc1n2/N=C/c1ccco1	85.1	-0.89	0.9	96.8	-14.9	73.5
SMILES	H69AR growth 86K	PTK2B oligo ant	Jurkat tox 60K	Fibroblast inh	F-actin modifier	HUVEC inhibit
Cc1cc(Cl)c(S(=O)(=O)N2CCN(c3ccccc3)CC2)cc1OCC(N)=O	99.7	-0.35	nt	90.6	13.1	92.2
COCCCNC(=O)c1cccc(C(=O)NCCCOC)c1	88.5	1.7	0.8	nt	5.5	108.0
Cc1ccc(OC(=S)Nc2ccc(F)cc2)cc1	87.5	0.53	nt	95.0	3.6	99.2
CC1=CS(=O)(=O)CC1Sc1nc2ccccc2[nH]1 (centres undefined)	85.4	1.79	nt	103.2	-3.5	82.7
CCOc1ccc(-c2n[nH]c(C)c2Oc2ccccc2OC)c(O)c1	104.0	-2.53	5.7	89.7	8.0	86.9
O=C(c1ccco1)N1CCN(c2ncnc3scc(-c4ccccc4)c23)CC1	39.8*	-2.12	nt	112.5	14.9	99.8
COc1ccc(-c2cn3cc(C)ccc3n2)cc1OC	38.9*	0.56	3.1	98.2	3.0	87.1
COc1ccc(-c2nnc3sc(-c4cccs4)nn23)cc1OC	55.2	-1.23	9.0	100.8	-9.5	84.0
Cc1ccc(Cn2nc(C)c(NC(=O)c3cc(-c4ccc5c(c4)OCO5)on3)c2C)cc1	7.4*	nt	-7.5	92.9	-10.0	34.3
Cc1cc(OC(C)C(=O)N/N=C/CC(C)c2ccccc2)ccc1Cl (centres undefined)	nt	3.57	nt	nt	3.8	nt
O=c1cnn(-c2ccccc2)c(-c2ccccc2)c1	25.4*	0.02	nt	74.1	-9.6	74.3
O=C(Oc1c(Cl)cc(Cl)c2cccnc12)c1cccs1	27.4*	-0.94	nt	60.9	4.3	47.8
C=CCOc1ccc(C2OC34CCCCC3C(C#N)(C#N)C2(C#N)C(=N)O4)cc1 (centres undefined)	12.7*	0.39	nt	89.0	-22.9	76.8
Cc1ccc(OCCn2c(NC(=O)c3ccco3)nc3ccccc32)cc1	26.4*	0.27	9.1	56.5	4.3	54.8
COc1ccc(-c2cc(C(=O)Nc3c(C)nn(Cc4ccccc4Cl)c3C)no2)cc1OC	19.5*	-0.29	1.1	80.6	2.4	46.9
Cc1cc(/C=N/n2cnnc2)c(C)n1-c1ccc(OCc2ccc(Cl)cc2Cl)cc1	5.8*	-0.02	nt	73.4	-22.7	2.6*
COc1cccc(C2NC(=O)c3sc(=S)n(-c4ccccc4)c3N2)c1 (centres undefined)	88.1	-1.05	nt	103.7	nt	85.9
CC(C)Cn1c(SCC(=O)NC(=O)NC2CCCC2)nc2ccccc21	58.4	-3.35*	5.0	99.9	-9.7	102.0
Cc1cccc2cc(CN(Cc3nnnn3C3CCCC3)C3CCCCC3)c(=O)[nH]c12	78.0	0.76	-5.1	102.3	7.6	82.6
COC(=O)c1c(C)n(-c2ccccc2)c2ccc(O)cc12	18.7*	-2.48	11.3	91.8	-7.5	41.7
C=CCn1cnc2c(c1=O)c1nc3ccccc3nc1n2/N=C/c1cccc(OC)c1	22.4*	0.21	6.6	92.0	nt	49.1
CCCN1C(=O)C(O)(CC(=O)c2cccc(OC)c2)c2ccccc21 (centres undefined)	27.7*	-0.37	-5.2	92.4	16.1	85.4
N#Cc1nc(-c2ccc(OCc3ccccc3Cl)cc2)oc1NCCCn1ccnc1	94.4	nt	-0.3	61.6	-21.4	2.6*
COCCCNC(=O)c1sc2ncnc(N3CCc4ccccc4C3)c2c1C	27.7*	-0.01	nt	67.6	0.0	59.8
Cn1c(=O)c2c(nc(NCCO)n2CCc2ccccc2)n(C)c1=O	97.4	0.76	32.1*	102.8	nt	109.3

Screens from PubChem BioAssay.
